Screening results deposited in PubChem by several laboratories.
An excerpt weighted towards active compounds, which were near 2.9% of everything screened.
SUMO Mot1 rescue = blocks SUMOylation pathway, rescuing yeast Mot1-301 growth; S. cerevisiae Mot1-301 growth rescue, ATP luminescence, 38.5C; percent above DMSO median, 100 means doubled; growth rescue, % at 18.8 µM; hit rate 1% among 320,000;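 active = every valid replicate shows activation above 250% relative to neutral control wells; inactive = the rest, any valid replicate at or below 250%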
NALP1 yeast inh = inhibitors of NALP1 inflammasome in yeast | S. cerevisiae NALP1/ASC/caspase-1 growth, X-gal OD620, 72 h | hit rate 0.61% among 280,000 | AID 2071 | inhibition, % at 10 µM; in the data active = inhibition mostly above about 24%, no sharp cut-off; inactive = mostly below about 32%
NALP3 yeast inh = NALP3 inhibition in yeast; Yeast reconstituted NLRP3/ASC/caspase-1, beta-gal luminescence, 24 h; inhibition, % at 10 µM; hit rate 0.39% among 330,000; AID 2825;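 active = inhibition of 50% or more; inactive = inhibition below 50%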
PolyA inh = yeast polyadenylation inhibition; activity score, % at 12 µM; S. cerevisiae SKY197-pL101 polyadenylation reporter, beta-gal luminescence; efflux-impaired pdr1/pdr3 knockout yeast; score 100 = 6 SD above DMSO; AID 1875; hit rate 0.02% among 300,000;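 active = lowest replicate activity score at least 50, where 100 means six control SD above control mean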;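 note: yeast exposed to compound for 9 h at 30 °C; higher score means more reporter readthrough which indicates perturbed polyadenylation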
IMP-1 inh = blocks Pseudomonas aeruginosa IMP-1 metallo-beta-lactamase; purified IMP-1, nitrocefin hydrolysis, epi-absorbance fluorescence; inhibition, % at 5.6 µM; hit rate 0.45% among 290,000; AID 1556;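 active = inhibition above the mean plus 3 SD of all compounds in the same screening run, cut at about 4.5% in these data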
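System – purified recombinant IMP-1 beta-lactamase · Input – IMP-1 dispensed at 0.2 nM · Timing – 15 min preincubation plus 25 min reaction at 25 °C · Signal – Epi-absorbance fluorescence, 480 nm excitation, 530 nm emission · Measure – percent IMP-1 inhibition derived from blank-referenced optical density · Controls – Enzyme-plus-DMSO low control, enzyme-free DMSO high control · Replication – singlicate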
VIM-2 inhibitor = inhibitors of Pseudomonas aeruginosa VIM-2 metallo-beta-lactamase; purified VIM-2, nitrocefin hydrolysis, epi-absorbance fluorescence; inhibition, % at 5.6 µM; hit rate 0.89% among 290,000;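 active = inhibition above the mean of all tested compounds plus 3 SD, cutoff set per screening run, cut at about 7.5% in these data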;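 note: red hydrolysis product quenches plate fluorescence so inhibitors raise well fluorescence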
Of the large screens only hits and unclear results are named; the others gave an inactive call.

Brc1ccc2[nH]c3c(N4CCc5ccccc5C4)ncnc3c2c1	SUMO Mot1 rescue 344
O=C(c1ccc(F)cc1)N1CCOCC1	NALP1 yeast inh 26
CCOc1ccc(OCC)c(NC(=O)C2CCN(S(=O)(=O)c3ccc4c(c3)CC(C)N4C(C)=O)CC2)c1 (stereo not drawn)	none
CCn1c(COc2ccc(Cl)cc2)nnc1SCC(=O)Nc1ccc2c(c1)OCCO2	NALP1 yeast inh 38
COc1cc(C(=O)N/C(=C\c2cn(C)c3ccccc23)C(=O)NCCN2CCOCC2)cc(OC)c1OC	none
COc1ccc(N2CCN(C3CCCN(C(=O)CCN4CCCCO4)C3)CC2)cc1 (stereo not drawn)	none (no result: SUMO Mot1 rescue)
Cc1cc(N=Nc2ccccc2C(=O)O)c(C)c(C)c1O	none
O=C1/C(=C/c2cccs2)SC(=S)N1NS(=O)(=O)c1ccccc1	IMP-1 inh 9.0
Cc1ccccc1NC(=O)CCS(=O)(=O)c1ccc(Br)cc1	none
CCCC1CCC(c2ccc(C(N)=O)cc2)CC1 (stereo not drawn)	none
O=C(Nc1ccc(F)cc1)c1ccc(C(=O)N2CCOCC2)cc1	none (no result: NALP1 yeast inh, IMP-1 inh, VIM-2 inhibitor)
OCC1(CCc2ccccc2)CCCN(CCCc2ccccc2)C1 (stereo not drawn)	none
CC(=O)N1CCc2cc(S(=O)(=O)NC(Cc3ccccc3)C(=O)Nc3cc(C)ccn3)ccc21 (stereo not drawn)	NALP1 yeast inh 38
O=C(/C=C/c1ccccc1)c1ccccn1	VIM-2 inhibitor 9.1
Cc1ccccc1-n1c(-c2csc(C)c2C)n[nH]c1=S	VIM-2 inhibitor 11
O=C(CSc1nnc(NC(=O)c2ccc(F)cc2)s1)NCc1ccco1	VIM-2 inhibitor 11.7
O=C(CCCOc1ccccc1)NNC(=O)c1ccncc1	none (no result: NALP1 yeast inh, PolyA inh, IMP-1 inh, VIM-2 inhibitor)
Cc1cc(C)c2c(c1)/C(=N/NS(=O)(=O)c1ccc(Br)cc1)CCC2	NALP1 yeast inh 38.5
COc1ccc(C(CNC(=O)c2c(C)nn(Cc3ccc(C)cc3)c2Cl)N2CCOCC2)cc1 (stereo not drawn)	none (no result: NALP1 yeast inh, PolyA inh, IMP-1 inh, VIM-2 inhibitor)
CCc1ccc(NC(=S)Nc2ccc3[nH]c(=O)[nH]c3c2)cc1	none
CC(C)(C)C1CCC(=NNC(=O)c2cc3c(s2)CCCC3)CC1 (stereo not drawn)	SUMO Mot1 rescue 541.6
COc1ccccc1N1C(=O)CC(Sc2nccc(C)n2)C1=O (stereo not drawn)	none
O=C1C=C(O)C(n2cncn2)C(c2cc(F)ccc2F)C1 (stereo not drawn)	none
O=C1c2cccc3c([N+](=O)[O-])ccc(c23)C(=O)N1O	VIM-2 inhibitor 8.8
CN1C/C(=C/c2ccncc2)C(=O)/C(=C/c2ccncc2)C1	NALP1 yeast inh 66
CCOC(=O)[C@@H]1[C@H]2COc3cc(OC)ccc3[C@H]2N2C(=O)N(c3ccc(C(F)(F)F)cc3)C(=O)[C@]12C	none (no result: NALP1 yeast inh, PolyA inh, IMP-1 inh, VIM-2 inhibitor)
S=c1[nH]nc(C2CCCCC2)n1Cc1ccccc1	VIM-2 inhibitor 9.3
CCC1C/C(=C\c2cccnc2)C(=O)/C(=C/c2cccnc2)C1 (stereo not drawn)	NALP1 yeast inh 76 (no result: SUMO Mot1 rescue, NALP3 yeast inh, PolyA inh)
Cc1csc(NC(=O)c2nc(-c3ccccc3)n(-c3ccccc3)n2)n1	none
Cc1c(O)nc(SCC(=O)Nc2nccs2)n(-c2ccccc2F)c1=O	NALP1 yeast inh 40.6
CC(C)(C)c1ccc(OCCC(=O)Nc2ccc(N3CCOCC3)cc2N2CCOCC2)cc1	none (no result: NALP1 yeast inh, IMP-1 inh, VIM-2 inhibitor)
COc1ccc(/C=C/c2nc3ccccc3n2Cc2ccc(OC)c(OC)c2)cc1	SUMO Mot1 rescue 353
C[C@@H]1[C@H]2[C@@H](O[C@@H]3O[C@H](CO)[C@@H](O)[C@H](O)[C@H]3O)OC=C(C(=O)O)[C@H]2C[C@@H]1O	none (no result: NALP1 yeast inh, IMP-1 inh, VIM-2 inhibitor)
CC(C)OC(=O)C(C(=O)C(F)(F)F)c1cc(NS(=O)(=O)c2ccc3ccccc3c2)c2ccccc2c1O (stereo not drawn)	IMP-1 inh 9.1
Cc1ccc(C(=O)NCC(=O)N(C)CC(=O)Nc2ccccc2Br)s1	none (no result: NALP1 yeast inh, PolyA inh, IMP-1 inh, VIM-2 inhibitor)
O=C1/C(=C\c2ccco2)SC(=S)N1C1CCS(=O)(=O)C1 (stereo not drawn)	IMP-1 inh 7.3
Cc1nc(SCc2ccccc2C#N)n[nH]1	IMP-1 inh 4.9
O=C(CSc1nnc(NC(=O)C2CC2)s1)NCc1ccc(F)cc1	none
O=C(COC(=O)C1(c2ccccc2F)CCCC1)NC1CCS(=O)(=O)C1 (stereo not drawn)	SUMO Mot1 rescue 298
COc1ccc2c(c1OC)C(=O)OC2Nc1nc(-c2ccc(-c3ccccc3)cc2)cs1 (stereo not drawn)	NALP1 yeast inh 58
O=C1NCC(c2ccccc2)C1C(=O)N/N=C/c1ccc(Cl)s1 (stereo not drawn)	NALP1 yeast inh 37
O=S(=O)(c1ccc2c(c1)OCCO2)N1CCC(n2nnc3cc(C(F)(F)F)ccc32)CC1	IMP-1 inh 6.9
CSc1nc2nccc(-c3ccc4c(c3)OCO4)n2n1	VIM-2 inhibitor 11
O=C(O)c1ccc2c(c1)C1C=CCC1C(c1ccncc1)N2 (stereo not drawn)	none (no result: NALP1 yeast inh)
O=C(OCC(=O)C12CC3CC(CC(C3)C1)C2)c1ccc(O)cc1O	none (no result: NALP1 yeast inh, IMP-1 inh, VIM-2 inhibitor)
O=C1/C(=C/c2ccco2)SC(=S)N1CC1CCCO1 (stereo not drawn)	IMP-1 inh 5.4
COc1ccc(S(=O)(=O)N2CCC(C(=O)NCCC(=O)NC3CC3)CC2)cc1	NALP1 yeast inh 34
CC(C)N1C(=O)N(c2cccc(Cl)c2)C(C)(O)CC1(C)C (stereo not drawn)	none
Cc1c(OC(C)C(=O)NCCCN2CCCC2=O)ccc2c3c(c(=O)oc12)CCCC3 (stereo not drawn)	VIM-2 inhibitor 10
CC(=O)C1=C(O)C(=O)N(CC#N)C1c1cccs1 (stereo not drawn)	IMP-1 inh 6.2
COc1ccc2nc(NC(=O)CSc3nnc(C)n3N)sc2c1	SUMO Mot1 rescue 305
O=C(c1ccco1)N1CCN(Cc2nnc(-c3cccc(Br)c3)o2)CC1	none
CN(C)C(=O)c1cn(-c2ccccc2)c(=O)c2ccccc12	none
O=C(COC(=O)CCc1ccccc1)NNC(=O)c1ccccc1	none (no result: NALP1 yeast inh, PolyA inh, IMP-1 inh, VIM-2 inhibitor)
O=C(C1=C(O)C(=O)N(Cc2ccco2)C1c1cccs1)c1cccs1 (stereo not drawn)	none
NNC(=S)NCc1cccnc1	NALP1 yeast inh 73.8
CN(C(=O)CSc1nnc(-c2ccco2)n1Cc1ccccc1)C1CCS(=O)(=O)C1 (stereo not drawn)	none (no result: NALP1 yeast inh, PolyA inh, IMP-1 inh, VIM-2 inhibitor)
CCCc1cc(=O)oc2c(CN3CCCC3)c(O)ccc12	none (no result: SUMO Mot1 rescue)
CC(C(=O)O)N1C(=O)/C(=C/C=C/c2ccco2)SC1=S (stereo not drawn)	IMP-1 inh 5.8
Cc1ccn2c(CNCCn3nc(C)cc3C)c(C(=O)N3CCCCCC3)nc2c1	SUMO Mot1 rescue 533.9
O=C(NCCCCc1ccccc1)Nc1ccc(F)cc1F	none
COc1ccccc1N1C(=O)CC(Sc2n[nH]c(-c3cccc(C)c3)n2)C1=O (stereo not drawn)	NALP1 yeast inh 73
CC(=O)Nc1ccc(-c2cc(NC(C)=O)n(-c3ccccc3)n2)cc1	none
COc1ccccc1C(=O)COC(=O)c1ccc(Cl)nc1	none (no result: NALP1 yeast inh, PolyA inh, IMP-1 inh, VIM-2 inhibitor)
COc1ccc(CNC(=O)CN(C)S(=O)(=O)c2ccc(Cl)cc2)cc1	SUMO Mot1 rescue 339
CC(Oc1ccc2c(c1)oc(=O)c1ccccc12)C(=O)NCCCN1CCOCC1 (stereo not drawn)	VIM-2 inhibitor 12
